Consider two compounds from ChEMBL document CHEMBL1150614, “Novel cytotoxic oxygenated C29 sterols from the Colombian marine sponge Polymastia tenax” (J Nat Prod, 2002).

SMILES strings stand for the structures. In brackets after ≈: the same amount, converted by molar mass.

Common to all, as to details: read-out: LC50 (the source's name)
Data set [1] can be described thus: Cytotoxicity against human H116 cells. It is filed as functional. A digest of the protocol: (§1)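 In vitro cytotoxicity assay against the cell line named; values reported as IC50 in µg/mL.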
For a further data set, the system named is A549. The experiment in a line: Cytotoxicity against human A549 cells. It is filed as functional. A digest of the protocol:
as §1

The nature of data set [2]: Cytotoxicity against mouse MS1 cells. It is filed as cell-based. A digest of the protocol: as §1
The next data set has as its system HT-29. Nature of the data set: Cytotoxicity against human HT-29 cells. It is filed as functional. The method, boiled down:
as §1

A further data set has as its system PC-3. The experiment in a line: Cytotoxicity against human PC3 cells. The data set is classed as functional. The method, boiled down: as §1

As for `CC[C@H](CC[C@@H](C)[C@H]1CCC2=C3[C@H](O)[C@@H]4O[C@@]45C[C@@H](O)CC[C@]5(C)[C@H]3CC[C@@]21C)C(C)C`, the CC50 is 1 µg/mL (≈ 2.25 µM) in data set [1]; 5 µg/mL (≈ 11.2 µM) with A549; 0.5 µg/mL (≈ 1.12 µM) in data set [2]; 1 µg/mL (≈ 2.25 µM) in the data set on HT-29; 1 µg/mL (≈ 2.25 µM) in the data set on PC-3.

`CC[C@H](CC[C@@H](C)[C@H]1CC[C@H]2C3=C(CC[C@]12C)[C@@]1(C)CC[C@H](O)C[C@@]12O[C@H]2[C@H]3O)C(C)C` (relative stereo): the CC50 in data set [1] was found to be 1 µg/mL (≈ 2.25 µM); in the data set on A549, 1 µg/mL (≈ 2.25 µM); in data set [2], 0.5 µg/mL (≈ 1.12 µM); with HT-29, 1 µg/mL (≈ 2.25 µM); in the data set on PC-3, 1 µg/mL (≈ 2.25 µM).
